Assay results as given in ChEMBL document CHEMBL1255290, “Characterization of a novel human immunodeficiency virus type 1 protease inhibitor, A-790742” (Antimicrob Agents Chemother, 2008).

Legend:
[1] = system: Human immunodeficiency virus 1; experiment: Antiviral activity against HIV1 P15 infected in human MT4 cells derived from viral passages with A-790742 harboring protease L33L/F, K45I, V82L, and I84V mutation assessed as reduction in viral cytopathogenicity treated 1 hr post infection measured 5 days post infection by MTT assay relative to wild type HIV1 pNL4-3; format: functional
In short: (§1)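 For the assay, 10⁶ MT-4 cells were infected at MOI 0.003, washed after 1 h, and plated at 10⁴ cells/well with eight serial compound dilutions in triplicate (0.5% DMSO final). MTT cytopathic read-out at day 5; EC50 from dose-response fitting.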

[2] = system: Human immunodeficiency virus 1; experiment: Antiviral activity against HIV1 clone2 infected in HEK293 cells harboring A-790742-selected protease V82L mutation assessed as reduction in viral replication by luciferase reporter gene assay relative to wild type HIV1 pNL4-3; format: functional
In short: (§2)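 Single-cycle assay: HEK-293 cells were cotransfected with luciferase-reporter HIV-1 protease clones plus a VSV-G expression vector. After 4 h, cells were replated at 2 × 10⁴/well over serial inhibitor dilutions in triplicate. Pseudovirus collected at 48 h infected fresh HEK-293 (10⁴/well). Luciferase read 48 h later gave % inhibition versus untreated and EC50. Fold change against WT pNL4-3-Luc (clones 1-4) or RF-Luc (clone 5) is the mean of three experiments.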

[3] = system: Human immunodeficiency virus 1; experiment: Antiviral activity against HIV1 P21 infected in human MT4 cells derived from viral passages with A-790742 harboring protease L23I, L33F, K45I, A71A/V, V77I, V82L, and I84V mutation assessed as reduction in viral cytopathogenicity treated 1 hr post infection measured 5 days post infection by MTT assay relative to wild type HIV1 pNL4-3; format: functional; in short: as §1
[4] = system: Human immunodeficiency virus 1; experiment: Antiviral activity against HIV1 clone5 infected in HEK293 cells harboring A-790742-selected protease L63P, A71V, and V82G mutation assessed as reduction in viral replication by luciferase reporter gene assay relative to wild type HIV1 RF; format: functional; in short: as §2
[5] = system: Human immunodeficiency virus 1; experiment: Antiviral activity against HIV1 clone4 infected in HEK293 cells harboring A-790742-selected protease L33F, A71V, G73S, V77I, V82L, and I84V mutation assessed as reduction in viral replication by luciferase reporter gene assay relative to wild type HIV1 pNL4-3; format: functional; in short: as §2
[6] = system: Human immunodeficiency virus 1; experiment: Antiviral activity against HIV1 P13 infected in human MT4 cells derived from viral passages with A-790742 harboring protease M46I, L63P, A71V, and V82G mutation assessed as reduction in viral cytopathogenicity treated 1 hr post infection measured 5 days post infection by MTT assay relative to wild type HIV1 RF; format: functional; in short: as §1
[7] = system: Human immunodeficiency virus 1; experiment: Antiviral activity against HIV1 clone3 infected in HEK293 cells harboring A-790742-selected protease L33F, K45I, V82L, and I84V mutation assessed as reduction in viral replication by luciferase reporter gene assay relative to wild type HIV1 pNL4-3; format: functional; in short: as §2
[8] = system: Human immunodeficiency virus 1; experiment: Antiviral activity against HIV1 P9 infected in human MT4 cells derived from viral passages with A-790742 harboring protease V82V/L and I84V mutation assessed as reduction in viral cytopathogenicity treated 1 hr post infection measured 5 days post infection by MTT assay relative to wild type HIV1 pNL4-3; format: functional; in short: as §1
[9] = system: Human immunodeficiency virus 1; experiment: Antiviral activity against HIV1 clone1 infected in HEK293 cells harboring A-790742-selected protease I84V mutation assessed as reduction in viral replication by luciferase reporter gene assay relative to wild type HIV1 pNL4-3; format: functional; in short: as §2
[10] = system: Human immunodeficiency virus 1; experiment: Antiviral activity against HIV1 P25 infected in human MT4 cells harboring protease L10F, G16E, V32I, M46I, I47A, H69Y, I84V, and T91S mutation derived from viral passages with Lopinavir assessed as reduction in viral cytopathogenicity treated 1 hr post infection measured 5 days post infection by MTT assay; format: functional, organism-based; details: Human immunodeficiency virus 1, P25, MT4; in short: as §1
[11] = system: Human immunodeficiency virus 1; experiment: Antiviral activity against wild-type HIV1 pNL4-3 infected in human MT4 cells assessed as reduction in viral cytopathogenicity treated 1 hr post infection measured 5 days post infection in presence of 50% human serum by MTT assay; format: functional, organism-based; details: Human immunodeficiency virus 1, pNL4-3, MT4
[12] = system: Human immunodeficiency virus 1; experiment: Antiviral activity against HIV1 A17 infected in human MT4 cells harboring protease L10F, V32I, M46I, I47V, Q58E, and I84V mutation derived from viral passages with Lopinavir assessed as reduction in viral cytopathogenicity treated 1 hr post infection measured 5 days post infection by MTT assay; format: functional, organism-based; details: Human immunodeficiency virus 1, A17, MT4; in short: as §1
[13] = system: Human immunodeficiency virus 1; experiment: Antiviral activity against wild-type HIV1 pNL4-3 infected in human MT4 cells assessed as reduction in viral cytopathogenicity treated 1 hr post infection measured 5 days post infection in absence of human serum by MTT assay; format: functional, organism-based; details: Human immunodeficiency virus 1, pNL4-3, MT4; in short: as §1
[14] = system: Human immunodeficiency virus 1; experiment: Antiviral activity against wild-type HIV1 RF infected in human MT4 cells assessed as reduction in viral cytopathogenicity treated 1 hr post infection measured 5 days post infection in absence of human serum by MTT assay; format: functional, organism-based; details: Human immunodeficiency virus 1, RF; in short: as §1

SMILES | Ratio EC50 [1] | Ratio EC50 [2] | Ratio EC50 [3] | Ratio EC50 [4] | Ratio EC50 [5] | Ratio EC50 [6] | Ratio EC50 [7] | Ratio EC50 [8] | Ratio EC50 [9] | EC50 [10] [nM] | EC50 [11] [nM] | EC50 [12] [nM] | EC50 [13] [nM] | EC50 [14] [nM]
CC(C)(C)NC(=O)[C@@H]1C[C@@H]2CCCC[C@@H]2CN1C[C@@H](O)[C@H](Cc1ccccc1)NC(=O)[C@H](CC(N)=O)NC(=O)c1ccc2ccccc2n1 | 4 | 1 | 5 | 28 | 1 | 21 | 0.4 | 3 | 1 | – | – | – | – | –
CC(C)CN(C[C@@H](O)[C@H](Cc1ccccc1)NC(=O)O[C@H]1CCOC1)S(=O)(=O)c1ccc(N)cc1 | 11 | 1 | 34 | 41 | 2 | 41 | 12 | 9 | 1 | – | – | – | – | –
CC(C)CN(C[C@@H](O)[C@H](Cc1ccccc1)NC(=O)O[C@H]1CO[C@H]2OCC[C@H]21)S(=O)(=O)c1ccc(N)cc1 | – | 1 | – | 59 | 7 | – | 12 | – | 1 | 857 | 40 | – | – | –
CCC[C@@]1(CCc2ccccc2)CC(O)=C([C@H](CC)c2cccc(NS(=O)(=O)c3ccc(C(F)(F)F)cn3)c2)C(=O)O1 | – | – | – | – | 6 | – | – | – | – | – | 7840 | 360 | 184 | 204
